From PubChem
GPR7 antag = antagonists of human GPR7 (neuropeptides B/W receptor 1) | 290,000 tested, 1.1% active | AID 1861 | inhibition, % at 4.4 µM | P48145 | GPR7-expressing cells, fluorescence antagonist assay; in the data active = inhibition above about 16%, passing the limit was not always enough;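 note: cells stimulated with the agonist NPW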
Target sequence (P48145 whole entry, looked up): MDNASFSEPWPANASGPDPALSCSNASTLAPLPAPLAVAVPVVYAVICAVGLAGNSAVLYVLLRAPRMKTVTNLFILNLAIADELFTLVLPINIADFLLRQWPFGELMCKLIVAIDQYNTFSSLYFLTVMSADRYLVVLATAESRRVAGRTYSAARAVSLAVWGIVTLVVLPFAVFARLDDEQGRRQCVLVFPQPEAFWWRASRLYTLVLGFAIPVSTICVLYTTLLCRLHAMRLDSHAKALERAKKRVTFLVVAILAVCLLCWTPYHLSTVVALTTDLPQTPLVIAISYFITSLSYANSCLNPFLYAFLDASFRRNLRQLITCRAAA
CHO parental Ca = signal in parental CHO cells, OX1R antagonist counter-screen; 330,000 tested, 0.63% active; parental CHO-K1, ATP-induced calcium, Fluo-8 fluorescence; inhibition, % at 5.6 µM;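 active = inhibition above that plate's mean sample inhibition plus 3 SD, cut at about 26% in these data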
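Assay system: parental CHO cells; Read-out basis: percent inhibition of ATP-evoked calcium rise, normalized to controls; Benchmarks: ATP and no-ATP DMSO wells; Compound dosing: single nominal dose of 5.6 µM per compound; Signal: Fluo-8 calcium dye fluorescence; Also added: ATP as calcium-mobilizing challenge; Repeats: singlicate.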
OX1R antag-1 = antagonists of human orexin 1 receptor (OX1R); O43613; OX1R-expressing cells, FRET antagonist read-out; inhibition, % at 6.6 µM; 330,000 tested, 1.8% active; AID 485270; in the data active = inhibition mostly above about 38%, no sharp cut-off; inactive = mostly below about 40%
OX1R antag-2 = human HCRTR1 antagonism | CHO/OX1R cells, Fluo-8 calcium fluorescence, orexin A | O43613 | inhibition, % at 5 µM | 330,000 tested, 0.43% active;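 active = inhibition above its plate's threshold, mean inhibition of all tested compounds on the plate plus 3 SD, cut at about 37% in these data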
TAAR1 antag = antagonists of human TAAR1. CHO RD-HGA16 TAAR1, Fluo-8 calcium fluorescence, antagonist. inhibition, % at 3 µM. 360,000 tested, 1.5% active. AID 624466;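 active = inhibition above a per-plate cutoff, the mean inhibition of test compounds on that plate plus 3 SD, cut at about 49% in these data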
Target sequence (Q96RJ0 whole entry, looked up): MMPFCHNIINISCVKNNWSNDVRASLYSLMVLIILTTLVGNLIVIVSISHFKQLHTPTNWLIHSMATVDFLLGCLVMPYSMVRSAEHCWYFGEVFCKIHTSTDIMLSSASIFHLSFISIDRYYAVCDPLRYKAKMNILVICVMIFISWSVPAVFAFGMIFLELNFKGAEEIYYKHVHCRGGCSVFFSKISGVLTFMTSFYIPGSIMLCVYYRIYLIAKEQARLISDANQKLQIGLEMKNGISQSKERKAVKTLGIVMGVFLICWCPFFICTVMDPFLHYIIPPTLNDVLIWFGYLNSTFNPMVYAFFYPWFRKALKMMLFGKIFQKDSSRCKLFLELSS
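test system = CHO RD-HGA16 cells bearing hTAAR1 | replication = singlicate | controls = DMSO-only wells and EC80 β-PEA-stimulated wells | reagent = EC80 β-phenethylamine stimulus | read-out basis = percent inhibition of PEA-evoked calcium signal, max/basal emission ratio | schedule = seeding 17-24 h prior, 75-min 37 °C, 30-min RT dye loading | signal = kinetic Fluo-8 calcium fluorescence measurement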
TAAR1 ag = agonists of human TAAR1. activation, % at 3 µM. 360,000 tested, 0.99% active. CHO RD-HGA16 TAAR1, Fluo-8 calcium fluorescence; vehicle wells 0%, saturating PEA agonist 100%. Q96RJ0;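 active = activation above the mean activation of all test compounds in the run plus 3 SD, cut at about 38% in these data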
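Test system: RD-HGA16 (CHO) cells co-expressing Gα16 and hTAAR1 | Doses: Single dose, 3 µM | Schedule: 17-24 h seeding, 75 min 37 °C dye, 30 min RT | Evaluation: % activation from peak over basal fluorescence ratio, DMSO-to-PEA scaled | Technique: Kinetic Fluo-8 calcium fluorescence | Benchmarks: Low control DMSO, high control PEA (EC100)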
TAAR1 ag confirm = human TAAR1 agonism, confirmed | AID 651783 | 2,400 tested, 82% active | shares compounds with TAAR1 ag | CHO RD-HGA16 TAAR1, Fluo-8 calcium fluorescence; scaled: DMSO 0%, maximal phenethylamine 100% | activation, % at 3 µM;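 active = activation above a cutoff set at the run's mean compound activation plus 3 SD, cut at about 39% in these data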
Ga16 ag counter = counter-screen for TAAR1 agonists: nonselective agonists in parental cells; shares compounds with TAAR1 ag; CHO-Ga16 parental, Fluo-8 calcium fluorescence; normalized to maximal ATP response, DMSO zero; activation, % at 3 µM; 2,400 tested, 50% active; AID 651787;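 active = activation above the run cutoff, the mean activation over all tested wells plus 3 SD, cut at about 12% in these data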
TAAR1 desens = human TAAR1 agonist that also desensitizes the receptor; shares compounds with TAAR1 ag; CHO RD-HGA16 hTAAR1, Fluo-8 calcium, beta-PEA response inhibition; inhibition, % at 3 µM; 2,400 tested, 46% active; AID 651951;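 active = inhibition above the run cutoff, the mean inhibition of all test compounds plus 3 SD, cut at about 49% in these data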;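 note: beta-PEA stimulus applied at its EC80; loss of beta-PEA calcium signal after compound pretreatment read as receptor desensitization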
Ga16 antag count = nonselective Ga16 antagonism, counter-screen. AID 651952. shares compounds with TAAR1 ag. inhibition, % at 3 µM. CHO-Ga16 ATP-induced calcium, Fluo-8 fluorescence. 2,400 tested, 39% active;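 active = inhibition above the plate's mean compound inhibition plus 3 SD, computed per plate, cut at about 22% in these data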
Hits are given with their value. An excerpt weighted towards active compounds, which were near 4.6% of everything screened.

Cc1ccc2nc(-c3ccc(F)cc3)c(CC3CCCCC3)n2c1 was read as TAAR1 antag inactive and TAAR1 ag inactive.
`C/C(CC(=O)Nc1ccc(Cl)cc1)=N\NC(=O)C(=O)N1CCCCC1` gave GPR7 antag inactive, CHO parental Ca inactive, OX1R antag-1 inactive, OX1R antag-2 inactive, TAAR1 antag inactive and TAAR1 ag inactive.
For COc1ccccc1CCn1cnc(-c2ccc(Br)cc2)c1C(C)C the results were TAAR1 antag inactive, TAAR1 ag 45, TAAR1 ag confirm 68, Ga16 ag counter inactive, TAAR1 desens 53 and Ga16 antag count 37.
`CN1CCc2c(c3ccccc3n2C)C1` gave GPR7 antag inactive, CHO parental Ca inactive, OX1R antag-1 inactive, OX1R antag-2 inactive, TAAR1 antag inactive, TAAR1 ag 54.9, TAAR1 ag confirm 81.2, Ga16 ag counter inactive, TAAR1 desens inactive and Ga16 antag count inactive.
`CCCCN1CC(=O)N2[C@@H]3c4cc(OC)ccc4OC[C@@H]3[C@H](C(=O)OCC)[C@]2(C)C1=O` gave TAAR1 antag inactive and TAAR1 ag inactive.
Cc1cc(Br)c2nc(-c3ccc(Cl)cc3)c(Cc3cccc(Cl)c3)n2c1 was read as TAAR1 antag inactive and TAAR1 ag inactive.
Screening COc1ccc(/C=C2\SC(N)=NC2=O)cc1 returned GPR7 antag inactive, TAAR1 antag inactive and TAAR1 ag inactive.
`CCC(OCC(O)CN1CCN(CCN2C(=O)c3cccc4cccc(c34)C2=O)CC1)c1ccccc1` (centres undefined) gave GPR7 antag inactive, CHO parental Ca inactive, OX1R antag-1 inactive, OX1R antag-2 inactive, TAAR1 antag inactive and TAAR1 ag inactive.
`Clc1ccc(CN2CCN(c3ncc(Cc4ccccc4)cn3)CC2)c(Cl)c1` gave TAAR1 antag inactive and TAAR1 ag inactive.
COc1ccc(NC(=O)CSc2nnc(-c3ccccn3)n2N)cc1Cl was read as GPR7 antag inactive, CHO parental Ca inactive, OX1R antag-1 inactive, OX1R antag-2 inactive, TAAR1 antag inactive, TAAR1 ag 44.5, TAAR1 ag confirm 61.2, Ga16 ag counter inactive, TAAR1 desens inactive and Ga16 antag count inactive.
For O=C(CNC(=O)c1cccc(F)c1)N/N=C/C=C/c1ccccc1 the results were GPR7 antag inactive, CHO parental Ca inactive, OX1R antag-1 inactive, OX1R antag-2 inactive, Ga16 ag counter inactive and Ga16 antag count inactive.
For CC(C)N(C(=O)CSc1nc2ccccc2n1Cc1ccccc1)C(C)C the results were GPR7 antag inactive, CHO parental Ca inactive, OX1R antag-1 inactive, OX1R antag-2 inactive, TAAR1 antag inactive and TAAR1 ag inactive.
For O=C(CN1CCc2ccccc2C1)Nc1ccccc1C(F)(F)F the results were GPR7 antag inactive, CHO parental Ca inactive, OX1R antag-1 inactive, OX1R antag-2 inactive, TAAR1 antag inactive, TAAR1 ag 56, TAAR1 ag confirm 75, Ga16 ag counter inactive, TAAR1 desens 52 and Ga16 antag count inactive.
Screening CN1C(=O)NC(c2ccccc2)C2=C1CN(CCc1ccccc1)C2=O (centres undefined) returned GPR7 antag inactive, CHO parental Ca inactive, OX1R antag-1 inactive, OX1R antag-2 inactive, TAAR1 antag inactive, TAAR1 ag 58, TAAR1 ag confirm 72, Ga16 ag counter inactive, TAAR1 desens 54 and Ga16 antag count inactive.
CC(C)COc1ccc(-c2nnc(-c3ccco3)o2)cc1 was read as GPR7 antag inactive, CHO parental Ca inactive, OX1R antag-1 inactive, OX1R antag-2 inactive, TAAR1 antag inactive and TAAR1 ag inactive.
Screening FC(F)Oc1ccccc1NC(=S)NCCc1ccccc1 returned CHO parental Ca inactive, OX1R antag-1 inactive, OX1R antag-2 inactive, TAAR1 antag inactive, TAAR1 ag 51.0, TAAR1 ag confirm 77.4, Ga16 ag counter inactive, TAAR1 desens inactive and Ga16 antag count inactive.
For CCCCCCCCN1C(=O)[C@H](CC(=O)NCCc2ccccc2OC)C[C@@]2(C(=O)OCC)CCC=C12 the results were TAAR1 antag inactive, TAAR1 ag 59, TAAR1 ag confirm 80, Ga16 ag counter inactive, TAAR1 desens inactive and Ga16 antag count inactive.
Screening O=C(O)c1ccccc1C(=O)NC1Cc2ccccc2C1 returned GPR7 antag inactive, CHO parental Ca inactive, OX1R antag-1 inactive, OX1R antag-2 inactive, TAAR1 antag 76.7, TAAR1 ag 85.3, TAAR1 ag confirm 98.1, Ga16 ag counter 15.5, TAAR1 desens 90.7 and Ga16 antag count inactive.
O=c1c2ccccc2nnn1CSc1ccccc1F was read as GPR7 antag inactive, CHO parental Ca inactive, OX1R antag-1 inactive, OX1R antag-2 inactive, TAAR1 antag inactive, TAAR1 ag 59.5, TAAR1 ag confirm inactive, Ga16 ag counter inactive, TAAR1 desens inactive and Ga16 antag count inactive.
CCOC(=O)CC1C(=O)NCCN1C(=O)c1ccc(F)cc1F (centres undefined) was read as GPR7 antag inactive, CHO parental Ca inactive, OX1R antag-1 inactive, OX1R antag-2 inactive, TAAR1 antag inactive and TAAR1 ag inactive.
For CC(C)c1ccccc1NC(=O)C1CN(S(=O)(=O)c2ccccc2)CCN1S(=O)(=O)c1ccccc1 (centres undefined) the results were GPR7 antag inactive, CHO parental Ca inactive, OX1R antag-1 inactive, OX1R antag-2 inactive, TAAR1 antag inactive and TAAR1 ag inactive.
COc1ccc(-c2cc(NC=O)c3ncc(-c4ccc(C(C)=O)cc4)n3c2)cc1OC was read as TAAR1 antag inactive and TAAR1 ag inactive.
